Test [1] deals with HL-60. The test can be described thus: Antiproliferative activity against human HL60 cells after 72 hrs by MTT assay. Conditions: HL-60, 72 h. It is filed as functional, cell-based. A digest of the protocol: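 HL-60 cells seeded at 1 × 10^4 cells/well, exposed to 2-fold serial dilutions with paclitaxel as positive control, 72 h at 37 °C. MTT (5 mg/mL in PBS) added for 2 h at 37 °C. Formazan dissolved overnight at 37 °C in 10% SDS/45% dimethylformamide, absorbance read at 570 nm. n = 3 independent experiments, two technical replicates each.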
(In general: Tetrazolium assays rely on reduction of a dye to a coloured formazan, in cell work by metabolically active cells.)

Test [2] relates to HL-60. The test can be described thus: Cell cycle arrest in human HL60 cells assessed as accumulation at G1 phase at 1 uM after 18 hrs by propidium iodide staining based flow cytometry (reference value: 51%). It is filed as functional. A digest of the protocol:
(§1)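 HL-60 cells seeded at 1 × 10^5 cells/well, exposed to 1 μM compound for 18 h at 37 °C. Stained 30 min in the dark with propidium iodide (0.05 mg/mL in 0.1% sodium citrate, 0.1% Triton X-100, 100 μg/mL RNase), then DNA content read by flow cytometry. Reported as % cells in each phase; n = 2 replicates from a single experiment.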

Test [3] relates to HL-60. The test can be described thus: Cell cycle arrest in human HL60 cells assessed as accumulation at S phase at 1 uM after 18 hrs by propidium iodide staining based flow cytometry (reference value: 27%). It is filed as functional. An outline of the steps: as §1
Test [4] deals with HL-60. The test can be described thus: Cell cycle arrest in human HL60 cells assessed as accumulation at G2/M phase at 1 uM after 18 hrs by propidium iodide staining based flow cytometry (reference value: 22%). It is filed as functional. A digest of the protocol:
as §1
On the technique in general: A flow cytometer gives signals particle by particle.

For test [5], the species on record is Sus scrofa. The test can be described thus: Induction of porcine tubulin polymerization assessed as microtubule stabilization at 2.8 uM measured at 1 min interval over 100 mins. A digest of the protocol:
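Fluorescence-based assay with purified porcine brain tubulin, no microtubule-associated proteins, glycerol omitted from polymerization buffer. Compound at 2.8 μM final, paclitaxel 2.8 μM as positive control, vehicle control. Tubulin buffer added immediately before reading. Kinetic read at 37 °C, λex 360/λem 450 nm, every 1 min for 100 min. n = 3 replicates, single preparation.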

The species entered for test [6] is Sus scrofa. The test can be described thus: Induction of porcine tubulin polymerization assessed as microtubule stabilization at 27 uM measured at 1 min interval over 100 mins. A digest of the protocol:
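Fluorescence-based in vitro assay with purified porcine brain tubulin, run without microtubule-associated proteins and with glycerol omitted from the polymerization buffer. Compound at 27 μM final, with tubulin buffer added just before reading. Kinetic read at 37 °C, λex 360/λem 450 nm, every 1 min for 100 min. n = 3 replicates from a single preparation.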

Molecules are shown by their SMILES. Activity calls are given as the source filed them. No cut-off for these calls is given here.

One may read the IC50 as the concentration that gives 50% inhibition. A high value points to a need for much substance. Take `C=C1C[C@@H]2C/C=C/C(=O)C/C(C)=C\C=C\C(=O)O[C@H]([C@H](O)NC(=O)/C=C/C=C\C)C/C(C)=C/[C@H](C1)O2`: the IC50 in the test on HL-60 [1] turned out to be 5.3 nM. In addition, the Activity was 19% in the test with HL-60 [2], 26% in the test with HL-60 [3] and 55% in the test with HL-60 [4]. The outcome in the test listed under Sus scrofa [5] was Active.

The compound `C=C1C[C@@H]2C/C=C/C(=O)C/C(C)=C/C=C/C(=O)O[C@H]([C@H](O)NC(=O)/C=C\C=C\C)C/C(C)=C/[C@H](C1)O2` showed a half-inhibitory concentration (IC50) in the test on HL-60 [1] of 3.3 nM. The figures for the Activity with HL-60 [2], in the test on HL-60 [3] and with HL-60 [4] were 16%, 30% and 54%, respectively. Also, the result in the test filed under Sus scrofa [5] was Active.

In the test with HL-60 [1], `C=C1C[C@@H]2C/C=C/C(=O)C/C(C)=C\C=C\C(=O)O[C@H](C=O)C/C(C)=C/[C@H](C1)O2` yielded an IC50 of 240 nM. Further, the results for the Activity in the test on HL-60 [2], with HL-60 [3] and in the test with HL-60 [4] were 17%, 29% and 54%, respectively. Also, the result in the test listed under Sus scrofa [6] was inactive.

Compound `C=C1C[C@@H]2C/C=C/C(=O)C/C(C)=C\C=C\C(=O)O[C@H]([C@H](O)NC(=O)/C=C\C=C\C)C/C(C)=C/[C@H](C1)O2` [ZAMPANOLIDE] yielded an IC50 in the test with HL-60 [1] of 3.2 nM. Further, the Activity is recorded as 18% with HL-60 [2], 28% in the test on HL-60 [3] and 54% in the test on HL-60 [4]. Also, the outcome in the test listed under Sus scrofa [5] was Active.

The compound `C=C1C[C@@H]2CCCC(=O)C/C(C)=C\C=C\C(=O)O[C@H]([C@H](O)NC(=O)/C=C\C=C\C)C/C(C)=C/[C@H](C1)O2` displayed an IC50 with HL-60 [1] of 300 nM. In addition, the Activity in the test with HL-60 [2] stood at 44%; in the test with HL-60 [3] it was 25%; in the test on HL-60 [4] it was 30%. Further, the result in the test listed under Sus scrofa [6] was inactive.

`CC(=O)O[C@H]1C(=O)[C@@]2(C)[C@H]([C@H](OC(=O)c3ccccc3)[C@]3(O)C[C@H](OC(=O)[C@H](O)[C@@H](NC(=O)c4ccccc4)c4ccccc4)C(C)=C1C3(C)C)[C@]1(OC(C)=O)CO[C@@H]1C[C@@H]2O` [PACLITAXEL]: the Activity is recorded as 18% in the test with HL-60 [2], 24% in the test on HL-60 [3] and 58% in the test with HL-60 [4]. For the same compound, the outcome in the test listed under Sus scrofa [5] was Active.

(Values after ChEMBL document CHEMBL4266029, “Zampanolides B-E from the Marine Sponge Cacospongia mycofijiensis: Potent Cytotoxic Macrolides with Microtubule-Stabilizing Activity” (J Nat Prod, 2018).)
